{
  "source": "ChEMBL document CHEMBL4312019",
  "about": "“Design, synthesis, and evaluation of compounds capable of reducing Pseudomonas aeruginosa virulence” (Eur J Med Chem, 2020)",
  "type_in_all_cases": "cell-based",
  "key": {"NIH3T3 [1]": {"test_system": "NIH3T3", "experiment": "Cytotoxicity against mouse NIH/3T3 cells measured after 72 hrs by MTT assay", "conditions": "NIH3T3, 72 h"}, "[2]": {"molecular_target": "Alpha-1B adrenergic receptor (Homo sapiens) (UniProt P35368)", "sequence (P35368 whole entry)": "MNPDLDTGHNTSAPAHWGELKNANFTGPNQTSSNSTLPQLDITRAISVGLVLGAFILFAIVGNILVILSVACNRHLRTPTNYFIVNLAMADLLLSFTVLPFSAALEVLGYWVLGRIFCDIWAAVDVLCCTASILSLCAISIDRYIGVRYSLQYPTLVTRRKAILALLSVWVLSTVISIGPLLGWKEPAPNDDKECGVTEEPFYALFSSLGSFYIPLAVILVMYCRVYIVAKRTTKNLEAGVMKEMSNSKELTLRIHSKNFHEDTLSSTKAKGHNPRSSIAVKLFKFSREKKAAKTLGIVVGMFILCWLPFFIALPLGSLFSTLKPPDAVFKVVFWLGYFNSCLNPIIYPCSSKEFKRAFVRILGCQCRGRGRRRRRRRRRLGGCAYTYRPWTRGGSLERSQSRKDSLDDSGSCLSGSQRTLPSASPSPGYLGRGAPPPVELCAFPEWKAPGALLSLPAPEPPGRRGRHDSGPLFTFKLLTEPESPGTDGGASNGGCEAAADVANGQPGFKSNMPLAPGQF", "experiment": "Displacement of [3H]-8-OH-DPAT from human recombinant alpha1B adrenergic receptor expressed in HEKT cells at 10 uM incubated for 90 mins by microbeta scintillation counting method", "how_it_was_run": "(§1)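 Primary radioligand binding screen run by the NIMH Psychoactive Drug Screening Program, with one test level of 10 μM. The read-out was inhibition of radioligand binding at each receptor.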"}, "[3]": {"molecular_target": "Sodium-dependent dopamine transporter (Homo sapiens) (UniProt Q01959)", "sequence (Q01959 whole entry)": "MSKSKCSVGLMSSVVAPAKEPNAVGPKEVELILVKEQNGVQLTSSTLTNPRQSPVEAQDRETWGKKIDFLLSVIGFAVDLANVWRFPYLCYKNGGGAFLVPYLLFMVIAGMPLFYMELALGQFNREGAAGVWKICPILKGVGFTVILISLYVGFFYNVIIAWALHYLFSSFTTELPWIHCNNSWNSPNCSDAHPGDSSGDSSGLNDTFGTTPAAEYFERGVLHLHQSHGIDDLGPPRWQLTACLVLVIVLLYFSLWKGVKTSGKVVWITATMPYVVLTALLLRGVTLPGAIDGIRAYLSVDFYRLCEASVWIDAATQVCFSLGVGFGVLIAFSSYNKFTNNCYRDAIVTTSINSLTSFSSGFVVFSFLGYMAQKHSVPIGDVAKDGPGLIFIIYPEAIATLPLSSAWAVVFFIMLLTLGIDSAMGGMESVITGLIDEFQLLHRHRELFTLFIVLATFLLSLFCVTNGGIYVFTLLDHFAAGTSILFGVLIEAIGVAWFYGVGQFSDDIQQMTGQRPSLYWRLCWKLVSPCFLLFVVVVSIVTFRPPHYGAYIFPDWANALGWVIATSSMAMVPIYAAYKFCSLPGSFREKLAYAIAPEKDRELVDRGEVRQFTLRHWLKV", "experiment": "Displacement of [3H]-Win35428 from human recombinant DAT receptor expressed in stable HEK cells incubated for 90 mins by microbeta scintillation counting method"}, "[4]": {"molecular_target": "Muscarinic acetylcholine receptor M5 (Homo sapiens) (UniProt P08912)", "sequence (P08912 whole entry)": "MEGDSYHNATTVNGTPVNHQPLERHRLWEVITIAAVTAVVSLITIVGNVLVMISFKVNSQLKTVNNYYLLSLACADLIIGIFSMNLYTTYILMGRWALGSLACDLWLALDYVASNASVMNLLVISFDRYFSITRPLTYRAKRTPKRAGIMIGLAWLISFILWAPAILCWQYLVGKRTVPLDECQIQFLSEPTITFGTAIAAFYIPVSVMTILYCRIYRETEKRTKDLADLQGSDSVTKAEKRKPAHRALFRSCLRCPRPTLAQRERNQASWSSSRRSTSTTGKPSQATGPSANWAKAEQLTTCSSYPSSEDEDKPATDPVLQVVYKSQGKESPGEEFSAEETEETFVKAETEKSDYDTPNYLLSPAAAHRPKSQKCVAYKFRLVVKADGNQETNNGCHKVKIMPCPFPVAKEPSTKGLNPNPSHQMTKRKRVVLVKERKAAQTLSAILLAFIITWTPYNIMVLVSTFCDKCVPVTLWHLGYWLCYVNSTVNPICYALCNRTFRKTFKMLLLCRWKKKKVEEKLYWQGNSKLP", "experiment": "Displacement of [3H]-QNB/[3H]-NMS from human recombinant muscarinic acetylcholine M5 receptor expressed in stable CHO cells incubated for 90 mins by microbeta scintillation counting method"}, "[5]": {"molecular_target": "Histamine H1 receptor (Homo sapiens) (UniProt P35367)", "sequence (P35367 whole entry)": "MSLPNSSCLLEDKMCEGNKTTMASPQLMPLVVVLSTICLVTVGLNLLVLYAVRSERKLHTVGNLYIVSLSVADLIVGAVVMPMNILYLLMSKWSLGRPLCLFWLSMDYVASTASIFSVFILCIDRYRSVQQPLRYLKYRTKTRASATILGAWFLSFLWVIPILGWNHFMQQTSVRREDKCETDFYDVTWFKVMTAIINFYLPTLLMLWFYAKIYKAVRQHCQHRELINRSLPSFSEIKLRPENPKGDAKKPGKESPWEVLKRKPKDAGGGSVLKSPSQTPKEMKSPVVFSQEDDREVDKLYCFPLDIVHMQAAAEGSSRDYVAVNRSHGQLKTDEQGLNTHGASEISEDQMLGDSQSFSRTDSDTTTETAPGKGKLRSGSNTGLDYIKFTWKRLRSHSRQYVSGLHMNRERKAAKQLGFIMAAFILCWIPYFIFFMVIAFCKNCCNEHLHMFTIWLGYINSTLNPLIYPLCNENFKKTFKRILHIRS", "experiment": "Displacement of [3H]-Pyrilamine from human recombinant histamine H1 receptor expressed in stable HEK cells incubated for 90 mins by microbeta scintillation counting method"}, "[6]": {"molecular_target": "5-hydroxytryptamine receptor 1D (Homo sapiens) (UniProt P28221)", "sequence (P28221 whole entry)": "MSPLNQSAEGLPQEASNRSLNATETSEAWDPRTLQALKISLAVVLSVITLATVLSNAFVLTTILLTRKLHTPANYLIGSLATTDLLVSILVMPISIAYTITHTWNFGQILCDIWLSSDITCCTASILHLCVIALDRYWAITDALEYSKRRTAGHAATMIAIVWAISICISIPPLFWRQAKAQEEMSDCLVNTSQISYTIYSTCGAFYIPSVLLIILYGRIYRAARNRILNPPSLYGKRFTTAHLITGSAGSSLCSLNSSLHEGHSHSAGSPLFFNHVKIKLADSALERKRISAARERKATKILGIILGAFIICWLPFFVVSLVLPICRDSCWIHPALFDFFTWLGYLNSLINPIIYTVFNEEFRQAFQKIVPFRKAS", "experiment": "Displacement of [3H]-5-CT from human recombinant 5HT1D receptor expressed in HEKT cells at 10 uM incubated for 90 mins by microbeta scintillation counting method", "how_it_was_run": "as §1"}, "[7]": {"molecular_target": "5-hydroxytryptamine receptor 3A (Homo sapiens) (UniProt P46098)", "sequence (P46098 whole entry)": "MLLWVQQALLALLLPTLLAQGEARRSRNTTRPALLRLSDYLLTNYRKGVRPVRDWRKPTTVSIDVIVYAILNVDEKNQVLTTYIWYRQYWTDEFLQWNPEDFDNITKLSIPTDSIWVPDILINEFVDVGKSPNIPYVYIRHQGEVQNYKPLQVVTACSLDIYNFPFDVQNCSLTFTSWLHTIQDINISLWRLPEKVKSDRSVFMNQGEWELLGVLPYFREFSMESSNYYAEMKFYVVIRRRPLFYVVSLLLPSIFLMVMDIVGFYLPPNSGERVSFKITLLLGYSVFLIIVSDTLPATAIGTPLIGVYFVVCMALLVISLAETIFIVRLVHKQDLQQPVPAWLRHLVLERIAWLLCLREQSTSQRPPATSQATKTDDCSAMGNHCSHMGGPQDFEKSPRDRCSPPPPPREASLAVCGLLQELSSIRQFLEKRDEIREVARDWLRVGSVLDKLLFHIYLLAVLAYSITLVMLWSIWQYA", "experiment": "Displacement of [3H]-GR65630 from human recombinant 5HT3 receptor expressed in HEKT cells at 10 uM incubated for 90 mins by microbeta scintillation counting method", "how_it_was_run": "as §1"}, "[8]": {"molecular_target": "Muscarinic acetylcholine receptor M1 (Homo sapiens) (UniProt P11229)", "sequence (P11229 whole entry)": "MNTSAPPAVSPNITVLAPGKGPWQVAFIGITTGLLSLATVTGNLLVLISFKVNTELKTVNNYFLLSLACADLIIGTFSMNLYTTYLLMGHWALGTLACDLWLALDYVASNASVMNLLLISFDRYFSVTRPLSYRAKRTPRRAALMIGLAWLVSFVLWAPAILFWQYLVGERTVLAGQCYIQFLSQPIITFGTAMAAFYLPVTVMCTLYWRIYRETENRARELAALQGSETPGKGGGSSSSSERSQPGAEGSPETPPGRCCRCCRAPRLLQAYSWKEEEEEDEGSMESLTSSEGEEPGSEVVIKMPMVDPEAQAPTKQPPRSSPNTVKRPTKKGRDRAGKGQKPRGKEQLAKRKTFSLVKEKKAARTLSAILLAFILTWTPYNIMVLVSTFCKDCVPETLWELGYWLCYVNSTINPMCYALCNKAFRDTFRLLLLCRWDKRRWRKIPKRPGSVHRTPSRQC", "experiment": "Displacement of [3H]-QNB/[3H]-NMS from human recombinant muscarinic acetylcholine M1 receptor expressed in stable CHO cells incubated for 90 mins by microbeta scintillation counting method"}, "[9]": {"molecular_target": "D(4) dopamine receptor (Homo sapiens) (UniProt P21917)", "sequence (P21917 whole entry)": "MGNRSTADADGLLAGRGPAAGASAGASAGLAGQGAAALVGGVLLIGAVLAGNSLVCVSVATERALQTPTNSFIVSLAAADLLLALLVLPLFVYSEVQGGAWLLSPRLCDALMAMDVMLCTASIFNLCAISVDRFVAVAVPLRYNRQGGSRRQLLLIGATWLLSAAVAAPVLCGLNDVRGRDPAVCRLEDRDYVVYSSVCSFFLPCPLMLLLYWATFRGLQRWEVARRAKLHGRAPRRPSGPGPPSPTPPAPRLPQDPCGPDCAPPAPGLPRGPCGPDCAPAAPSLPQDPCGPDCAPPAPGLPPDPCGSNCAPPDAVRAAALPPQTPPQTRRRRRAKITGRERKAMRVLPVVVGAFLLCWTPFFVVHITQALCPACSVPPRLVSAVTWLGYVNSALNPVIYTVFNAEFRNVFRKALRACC", "experiment": "Displacement of [3H]-methylspiperone from human recombinant dopamine D4 receptor expressed in stable HEK cells incubated for 90 mins by microbeta scintillation counting method"}, "[10]": {"molecular_target": "Beta-1 adrenergic receptor (Homo sapiens) (UniProt P08588)", "sequence (P08588 whole entry, looked up)": "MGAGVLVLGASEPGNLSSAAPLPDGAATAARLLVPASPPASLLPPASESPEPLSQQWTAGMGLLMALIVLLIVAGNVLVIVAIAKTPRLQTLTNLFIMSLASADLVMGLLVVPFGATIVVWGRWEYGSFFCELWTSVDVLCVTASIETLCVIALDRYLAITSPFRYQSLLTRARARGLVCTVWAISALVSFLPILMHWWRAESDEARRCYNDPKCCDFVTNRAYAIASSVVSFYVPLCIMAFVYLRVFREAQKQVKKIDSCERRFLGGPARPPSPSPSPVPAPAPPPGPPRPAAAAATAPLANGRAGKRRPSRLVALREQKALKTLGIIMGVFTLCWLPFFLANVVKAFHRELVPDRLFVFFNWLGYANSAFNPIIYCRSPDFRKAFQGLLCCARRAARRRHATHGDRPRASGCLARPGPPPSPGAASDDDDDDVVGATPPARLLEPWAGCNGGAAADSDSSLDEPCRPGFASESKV", "experiment": "Displacement of [125I]-pindolol from recombinant human beta1 adrenergic receptor expressed in CHO Flp-In cells incubated for 90 mins by microbeta scintillation counting method"}, "NIH3T3 [11]": {"test_system": "NIH3T3", "experiment": "Cytotoxicity against mouse NIH/3T3 cells measured after 48 hrs by MTT assay", "conditions": "NIH3T3, 48 h"}, "[12]": {"molecular_target": "5-hydroxytryptamine receptor 2B (Homo sapiens) (UniProt P41595)", "sequence (P41595 whole entry)": "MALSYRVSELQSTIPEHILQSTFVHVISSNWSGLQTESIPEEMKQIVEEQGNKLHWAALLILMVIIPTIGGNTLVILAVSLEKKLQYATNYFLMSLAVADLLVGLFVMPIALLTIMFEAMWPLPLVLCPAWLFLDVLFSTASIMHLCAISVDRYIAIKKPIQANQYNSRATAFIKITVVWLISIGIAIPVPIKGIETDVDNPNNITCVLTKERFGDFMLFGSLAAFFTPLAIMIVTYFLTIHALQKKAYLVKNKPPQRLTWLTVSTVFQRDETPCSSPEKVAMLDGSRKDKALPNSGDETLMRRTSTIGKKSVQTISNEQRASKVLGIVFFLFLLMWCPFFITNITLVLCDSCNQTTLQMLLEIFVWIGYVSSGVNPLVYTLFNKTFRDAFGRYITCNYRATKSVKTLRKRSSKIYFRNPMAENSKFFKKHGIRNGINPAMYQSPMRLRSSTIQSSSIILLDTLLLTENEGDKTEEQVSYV", "experiment": "Displacement of [3H]-LSD from human recombinant 5HT2B receptor expressed in stable HEK cells at 10 uM incubated for 90 mins by microbeta scintillation counting method", "how_it_was_run": "as §1"}},
  "note": "Active and inactive are the calls of the source. The rule behind the calls is not given here.",
  "data": [
    {"smiles": "Cn1c2cccc(=O)c-2nc2ccccc21", "note": "[PYOCYANIN]", "values": [
      {"measurement": "IC50", "setting": "NIH3T3 [1]", "value": 3.66, "unit": "µg/mL"},
      {"measurement": "inhibition", "setting": "[2]", "value": "inactive"},
      {"measurement": "inhibition", "setting": "[3]", "value": "inactive"},
      {"measurement": "inhibition", "setting": "[4]", "value": "inactive"},
      {"measurement": "inhibition", "setting": "[5]", "value": "inactive"},
      {"measurement": "inhibition", "setting": "[6]", "value": "inactive"},
      {"measurement": "inhibition", "setting": "[7]", "value": "inactive"},
      {"measurement": "inhibition", "setting": "[8]", "value": "inactive"},
      {"measurement": "inhibition", "setting": "[9]", "value": "inactive"},
      {"measurement": "inhibition", "setting": "[10]", "value": "inactive"},
      {"measurement": "IC50", "setting": "NIH3T3 [11]", "value": 3.54, "unit": "µg/mL"},
      {"measurement": "inhibition", "setting": "[12]", "value": "inactive"}
    ]}
  ]
}
